High-throughput results from PubChem BioAssay.
VIM-2 inhibitor: inhibitors of Pseudomonas aeruginosa VIM-2 metallo-beta-lactamase | purified VIM-2, nitrocefin hydrolysis, epi-absorbance fluorescence | inhibition, % at 5.6 µM | 290,000 tested, 0.89% active | AID 1527;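 active means inhibition above the mean of all tested compounds plus 3 SD, cutoff set per screening run, cut at about 7.5% in these data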;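 further: red hydrolysis product quenches plate fluorescence so inhibitors raise well fluorescence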
IMP-1 inh: inhibitors of Pseudomonas aeruginosa IMP-1 metallo-beta-lactamase; purified IMP-1, nitrocefin hydrolysis, epi-absorbance fluorescence; inhibition, % at 5.6 µM; AID 1556; 290,000 tested, 0.45% active;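 active means inhibition above the mean plus 3 SD of all compounds in the same screening run, cut at about 4.5% in these data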
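Test system: recombinant IMP-1 enzyme, purified / Medium: HEPES buffer pH 7.1 with ZnSO4 and Brij 35 / Doses: single dose, 5.6 µM / Times: 25 °C, 15 min preincubation, 25 min reaction / Detection: Epi-absorbance via hydrolysed-nitrocefin quenching of white-plate fluorescence, 480/530 nm, EDTA stop / Evaluation: percent inhibition from optical density relative to buffer-blank wells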
CTSL1 counter: cathepsin L1 inhibition, PFM18AAP counter-screen | inhibition, % at 5.96 µM | 300,000 tested, 0.49% active | recombinant F. hepatica cathepsin L1, Z-Leu-Arg-MCA fluorescence | AID 1906;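 active means inhibition above the mean of all tested compounds plus 3 SD, set per screening campaign, cut at about 17% in these data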
M18AAP inhibitor: PfM18AAP enzyme inhibition; recombinant PfM18AAP, H-Glu-NHMec fluorogenic cleavage; inhibition, % at 7.35 µM; 290,000 tested, 1.2% active;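 active means inhibition above the campaign mean inhibition over all tested compounds plus 3 SD, cut at about 28% in these data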
Numbers stand for hits; – = inactive; · = no result given. Hits are enriched below; roughly 2.7% of the tested compounds scored in any of these assays.

SMILES	VIM-2 inhibitor	IMP-1 inh	CTSL1 counter	M18AAP inhibitor
CNC(=O)CSc1nc2[nH]ncc2c(=O)[nH]1	–	–	–	30.1
O=C(NC1CCCc2ccccc21)c1ccccc1OC(F)F (stereo not given)	–	–	–	–
S=c1[nH]nc(-c2ccncc2)n1CC1CCCO1 (stereo not given)	11	–	–	–
CCOc1ccc(S(=O)(=O)N2CCN(Cc3ccc4c(c3)OCO4)CC2)cc1C	–	–	–	–
C[C@H]1CNC(=O)C(=O)N1C[C@H](Cc1ccc(O)cc1)NC(=O)CC12CC3CC(CC(C3)C1)C2	–	8.4	–	–
COCCCNC(=O)c1ccccc1Oc1ccccc1	–	–	–	–
Cc1cc(/C=N/NC(N)=S)c(C)n1-c1cccc(Cl)c1	–	–	–	–
COC(=O)c1cc(C(=O)Nc2nnc(CC(C)C)s2)cc([N+](=O)[O-])c1	–	–	–	–
CC(C)N1C(=O)CC(Nc2cccc3cccc(N)c23)C1=O (stereo not given)	–	12	·	–
Cc1ccc(C)c(N2CCN(C(=O)CCS(=O)(=O)c3ccc4c(c3)oc(=O)n4C)CC2)c1	–	–	–	–
Cc1oc2c(Cl)c(Cl)c(O)c(CN(C)C)c2c1C(=O)c1ccc(Cl)cc1	–	–	·	–
NC(=O)N/N=C/c1c(O)ccc2oc3c(c12)CCCC3	–	–	–	–
CCc1ccc(NC(=O)CSc2nnc(C)c(=O)n2N)cc1	–	–	–	–
Cc1ccc(C(=O)CSC2=C(C#N)C(c3ccco3)C3=C(CC(C)(C)CC3=O)N2)cc1 (stereo not given)	–	5.5	–	–
COc1ccc(-c2csc(NC(=O)Nc3ccccc3)n2)cc1	–	–	–	–
Cc1ccc(C(=O)NC(=S)NNC(=O)c2ccccc2O)cc1	–	–	–	–
Cc1cccn2c(=O)c3cc(C(=O)NCCN4CCOCC4)c(=N)n(Cc4ccc(F)cc4)c3nc12	–	–	–	–
COc1ccc(C(=O)C[n+]2cccc3cc(C)ccc32)cc1	–	5.9	–	–
CC1CCc2c(sc(NC(=O)CSc3ncn[nH]3)c2C#N)C1 (stereo not given)	–	–	–	–
Cc1cc(C)cc(C(=O)NCC(=O)OCC(=O)NCc2ccco2)c1	–	–	–	31
COc1cc(C(CC(=O)Nc2cc(C)ccn2)N2Cc3ccccc3C2=O)cc(OC)c1OC (stereo not given)	–	–	–	–
O=C(CSc1nnnn1-c1ccccc1)CC(=O)Nc1ccc(Cl)cc1	–	–	24	–
CC(C)n1nnc(-c2ccc(OCc3ccccc3F)cc2)n1	–	–	–	–
CCc1nnc2c(N(C)S(=O)(=O)c3ccc(C)cc3)nc3ccccc3n12	–	–	–	–
Cc1ccc2nc(C(Cl)(Cl)Cl)nc(N/N=C/c3ccncc3)c2c1	11.2	–	–	–
SMILES	VIM-2 inhibitor	IMP-1 inh	CTSL1 counter	M18AAP inhibitor
CCn1c(SCC(=O)NC2CCCCC2)nnc1-c1cccnc1	–	–	–	–
Cc1nn(CC(=O)c2ccccc2)c(=O)c2nn(-c3ccccc3F)c(C)c12	–	–	–	–
NC(=O)N/N=C1\CCS(=O)(=O)c2ccc(F)cc21	–	–	–	–
COc1ccccc1Nc1ccc([N+](=O)[O-])cc1N	–	–	–	31.1
Cc1ccc(NC(=O)CCCSc2nc3ccccc3[nH]2)cc1	–	–	–	–
CC(C)C[C@H]1CN=C(Nc2ccccc2)N1CC1CCCCCC1	·	·	20	·
COc1ccc(C(=O)c2coc3c2C(=O)C(=O)c2ccccc2-3)cc1	–	12	–	–
Cc1[nH]c(=O)c(S(=O)(=O)c2ccccc2)c(C)c1Cl	–	–	–	–
COC(=O)c1c(-c2cccs2)csc1NC(=O)c1cccnc1	11.1	–	–	–
Cc1ccc2nsnc2c1NC(=O)COc1ccccc1F	–	–	–	–
Cc1cccc(-n2c(-c3ccco3)n[nH]c2=S)c1	19	–	–	–
O=C(COC(=O)c1cc(-c2ccccc2Cl)nc2ccccc12)Nc1ncc(C(F)(F)F)cc1Cl	–	–	–	–
Cc1cc(C)c2c(=O)n(CC(=O)Nc3cccc(F)c3)sc2n1	–	–	–	65
COc1cccc(CC(=O)OCC(=O)NC(=O)c2ccc(OC(F)F)cc2)c1	·	·	–	·
Cc1nn(CC(=O)NCCCN2CCCC2)c(=O)c2nn(-c3ccccc3)c(C)c12	–	–	–	–
Cc1cccc(-n2c(SCC(=O)N(C)C3CCS(=O)(=O)C3)nc3ccccc3c2=O)c1C (stereo not given)	·	·	–	·
CCC(C)NCCOc1ccc(Br)cc1 (stereo not given)	–	–	–	–
COc1ccc(/C=C2\Sc3ccc(C(=O)NCc4cccnc4)cc3N(C)C2=O)cc1OC	11	–	–	–
O=C1c2ccccc2C(=O)c2c1oc(C(F)(F)F)c2C(=O)c1ccccc1	–	–	26	–
OCCCc1nc2n(n1)C(c1ccccc1)C=C(c1ccc(F)cc1)N2 (stereo not given)	–	–	–	–
CCN1C(=O)/C(=C2/C=Cc3cc(C)ccc3N2CC)N(C)C1=S	–	–	–	–
CCC(CC)c1nnc(NC(=O)c2cc(C(=O)OC)cc([N+](=O)[O-])c2)s1	–	–	–	30
O=C(COc1ccc(Cl)cc1)NCCNC(=O)c1ccccn1	–	–	–	–
O=C1c2ccccc2C(=O)N1CC1=CCS(=O)(=O)C1	–	–	–	–
O=C(CSc1nc2cc([N+](=O)[O-])ccc2n1-c1ccccc1)NCc1ccc2c(c1)OCO2	–	–	–	38
SMILES	VIM-2 inhibitor	IMP-1 inh	CTSL1 counter	M18AAP inhibitor
Cc1nn(-c2ccccc2)c(OC(=O)c2cccs2)c1S(=O)(=O)c1ccc([N+](=O)[O-])cc1	–	4.8	–	–
COCCCNC(=O)C1=CCN(S(=O)(=O)c2ccc(OC)cc2)CC1	–	–	–	–
CCC(C)NC(=O)CC(c1ccccc1)c1cc(C)ccc1O (stereo not given)	–	–	–	–
CC(C)(C)c1cc(CCC(=O)NNC(=S)NC(=O)c2ccccc2)cc(C(C)(C)C)c1O	–	–	–	29
Cc1csc(Nc2cccc3ccccc23)n1	–	–	–	–
O=C1c2cccc3c([N+](=O)[O-])ccc(c23)C(=O)N1O	8.8	–	–	–
O=C(CCS(=O)(=O)c1ccccc1)N(CCCN1CCOCC1)c1nc2ccccc2s1	·	·	47	·
c1ccc2c(c1)ncn2Cc1nnc2sc(-c3ccc4c(c3)OCO4)nn12	9.6	–	–	–
